Source: ChEMBL document CHEMBL4266015, “Scaffold Ranking and Positional Scanning Identify Novel Neurite Outgrowth Promoters with Nanomolar Potency” (2018)

Experiments:
Format in all cases: functional, Hippocampal neurone
[1] = Induction of neurite outgrowth in rat hippocampal neurons assessed as neurite total length at 31.25 ng/ml after 48 hrs relative to control
Method in brief: (§1)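 E18 rat hippocampal neurons were plated on PDL at 1800 cells/well in NbActive4, adhered 2 h, then treated with compound prediluted in medium at 4× final for 48 h. Cells were fixed, stained for βIII-tubulin, imaged and auto-traced. Mean neurite total length is a percentage of DMSO vehicle wells on the same plate. ML-7 was the positive control and plates with Z-factor >0.5 were accepted.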

[2] = Induction of neurite outgrowth in rat hippocampal neurons assessed as neurite total length at 62.5 ng/ml after 48 hrs relative to control; method in brief: as §1
[3] = Induction of neurite outgrowth in rat hippocampal neurons assessed as neurite total length at 500 ng/ml after 48 hrs relative to control; method in brief: as §1
[4] = Induction of neurite outgrowth in rat hippocampal neurons assessed as neurite total length at 15.625 ng/ml after 48 hrs relative to control; method in brief: as §1
[5] = Induction of neurite outgrowth in rat hippocampal neurons assessed as neurite total length at 125 ng/ml after 48 hrs relative to control; method in brief: as §1
[6] = Induction of neurite outgrowth in rat hippocampal neurons assessed as neurite total length after 48 hrs
Method in brief: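 Dissociated E18 rat hippocampal neurons were seeded on PDL-coated plates at 1800 cells/well in NbActive4 and allowed to adhere 2 h. Compounds were prediluted in medium at 4× final and added, then cells were grown 48 h (2 DIV). Wells were fixed, immunostained for βIII-tubulin and imaged by automated tracing. ED200% and ED300% values were linearly interpolated from dose-response curves of mean neurite total length.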

[7] = Induction of neurite outgrowth in rat hippocampal neurons assessed as neurite total length at 250 ng/ml after 48 hrs relative to control; method in brief: as §1

| Structure (SMILES) | Activity [1] [%] | Activity [2] [%] | Activity [3] [%] | Activity [4] [%] | Activity [5] [%] | ED200 [6] [nM] | ED300 [6] [nM] | Activity [7] [%] |
| --- | --- | --- | --- | --- | --- | --- | --- | --- |
| CCC(C)C1=N[C@@H](CCCCN2C[C@@H](c3ccccc3)N(CC3CCC(C)CC3)C2=S)CN1 (some centres undefined) | 256.2 | 296.7 | 279.8 | 190 | 301.9 | 5 | 54 | 255.9 |
| CC(C)CCCCN1C(=S)N(CCCC[C@H]2CNC(CCCCc3ccccc3)=N2)C[C@H]1CC(C)C | 145.3 | 194.1 | 239.9 | 127.4 | 237.1 | – | – | 265.6 |
| CC(C)C[C@@H]1CN(CCCC[C@H]2CNC(CCCc3ccccc3)=N2)C(=S)N1CC1CCC(C)CC1 (some centres undefined) | 197 | 246.7 | 224.4 | 144.9 | 256.9 | 25 | 461 | 240 |
| CC1CCC(CCN2C(=S)N(CCCC[C@H]3CNC(CCCCc4ccccc4)=N3)C[C@H]2C)CC1 (some centres undefined) | 101.9 | 117.7 | 296.9 | 88.36 | 70.33 | – | – | 237.6 |
| CCC(C)CC1=N[C@@H](CCCCN2C[C@@H](c3ccccc3)N(CCCC3CCCCC3)C2=S)CN1 (some centres undefined) | 200.8 | 257.2 | 228.1 | 139 | 245.5 | – | – | 221.9 |
| CC1CCC(CN2C(=S)N(CCCC[C@H]3CNC(C4CCCC4)=N3)C[C@H]2C)CC1 (some centres undefined) | 128.3 | 168.1 | 322.3 | 94.61 | 230.7 | 130 | 282 | 257.3 |
| CC1CCC(CN2C(=S)N(CCCC[C@H]3CNC(CCCc4ccccc4)=N3)C[C@H]2c2ccccc2)CC1 (some centres undefined) | 174.3 | 237.5 | 221.2261 | 184.9 | 269.1 | 17 | >471 | 244.7 |
| CCC(C)CC1=N[C@@H](CCCCN2C[C@@H](c3ccccc3)N(CCCCC(C)C)C2=S)CN1 (some centres undefined) | 179.4 | 252.8 | 276.3 | 121.4 | 263.7 | – | – | 265.8 |
| S=C1N(CCCC[C@H]2CNC(CCCCc3ccccc3)=N2)C[C@@H](c2ccccc2)N1CCCC1CCCCC1 | 208.9 | 251.6 | 183.5 | 143.7 | 254.2 | – | – | 221.8 |
| S=C1N(CCCC[C@H]2CNC(C3CCCC3)=N2)C[C@@H](c2ccccc2)N1CCC1CCCCC1 | 251.5 | 260.5 | 185.9 | 182.3 | 261.9 | 7 | 91 | 232.4 |
| CC(C)CCCCN1C(=S)N(CCCC[C@H]2CNC(CCCCc3ccccc3)=N2)C[C@H]1C | 100.5 | 124.2 | 346.7 | 116.4 | 160.4 | – | – | 257.3265 |
| CC(C)CCCCN1C(=S)N(CCCC[C@H]2CNC(CC3CCCC3)=N2)C[C@H]1C | 137.9 | 175.9 | 323.7 | 113.8 | 213.9 | – | – | 264.8 |
| CCC(C)CC1=N[C@@H](CCCCN2C[C@@H](CC(C)C)N(CCCC3CCCCC3)C2=S)CN1 (some centres undefined) | 178.9 | 261.9 | 264.0755 | 158.9 | 252.9 | – | – | 253.1 |
| C[C@@H]1CN(CCCC[C@H]2CNC(CC3CCCC3)=N2)C(=S)N1CCCC1CCCCC1 | 157.6 | 188 | 304.4 | 104.7 | 250.7 | – | – | 245.7679 |
| CCC(C)CC1=N[C@@H](CCCCN2C[C@@H](C)N(CCCCC(C)C)C2=S)CN1 (some centres undefined) | 115.6 | 155 | 323.0821 | 92.45 | 169.1 | – | – | 209.2 |
| CC1CCC(CN2C(=S)N(CCCC[C@H]3CNC(C4CCCC4)=N3)C[C@H]2c2ccccc2)CC1 (some centres undefined) | 271.9 | 305.6 | 229.6 | 251 | 286.2 | 2 | >520 | 270.8 |
| CC(C)CCCCN1C(=S)N(CCCC[C@H]2CNC(CC3CCCC3)=N2)C[C@H]1c1ccccc1 | 234.3 | 279.6 | 273 | 173.9 | 249.2 | – | – | 277.9 |
| CCC(C)CC1=N[C@@H](CCCCN2C[C@@H](C)N(CCC3CCC(C)CC3)C2=S)CN1 (some centres undefined) | 134.9 | 150 | 293.6 | 97.33 | 166.2 | – | – | 266.7 |
| CCC(C)CC1=N[C@@H](CCCCN2C[C@@H](C)N(CCCC3CCCCC3)C2=S)CN1 (some centres undefined) | 121.4 | 142.6 | 357.5 | 102.3 | 196.1 | – | – | 246.1 |
| CC(C)C[C@@H]1CN(CCCC[C@H]2CNC(C3CCCC3)=N2)C(=S)N1CCC1CCCCC1 | 256.5 | 271 | 248.7 | 194.9 | 282.9 | 4 | >543 | 277.2 |
| CC(C)C[C@@H]1CN(CCCC[C@H]2CNC(CCCCc3ccccc3)=N2)C(=S)N1CCCC1CCCCC1 | 135.5 | 199.3 | 246.8 | 114 | 200.8 | – | – | 267.3 |
| C[C@@H]1CN(CCCC[C@H]2CNC(CCCCc3ccccc3)=N2)C(=S)N1CCCC1CCCCC1 | 122.1 | 122 | 242.7 | 100.8 | 209.7 | – | – | 246.6 |
| CC(C)CCCCN1C(=S)N(CCCC[C@H]2CNC(CCCCc3ccccc3)=N2)C[C@H]1c1ccccc1 | 170.2 | 172.4 | 225.1 | 113.8 | 259.1 | – | – | 253.9 |
| CCC(C)C1=N[C@@H](CCCCN2C[C@@H](CC(C)C)N(CC3CCC(C)CC3)C2=S)CN1 (some centres undefined) | 216.3 | 253.6 | 264.4 | 131.1 | 268.2 | 10 | 53 | 236 |
| CC(C)C[C@@H]1CN(CCCC[C@H]2CNC(C3CCCC3)=N2)C(=S)N1CC1CCC(C)CC1 (some centres undefined) | 255.4 | 253.6 | 263 | 169.9 | 311.6 | 4 | 25 | 238.5 |
| CCC(C)CC1=N[C@@H](CCCCN2C[C@@H](CC(C)C)N(CCCCC(C)C)C2=S)CN1 (some centres undefined) | 179.8 | 222.6 | 239.5 | 122.8 | 254 | – | – | 258.7 |
